From PubChem BioAssay
PostGolgi ctrl = growth of the yeast control strain, post-Golgi counter-screen. efflux-deficient yeast background strain, growth absorbance A615, 16 h. inhibition, % at 10 µM. 5% of 98,000 active. AID 738
tolC growth inh = growth inhibitors of E. coli BW25113 tolC mutant. OD615. growth inhibition, % at 10 µM (by protocol). 2.2% of 65,000 active;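 active = growth inhibition at or above a cutoff equal to the mean over every tested compound plus 3 SD, cut at about 60% in these data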;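 also: growth measured after 20 h incubation at 37 °C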
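signal = optical density read at 615 nm | test system = E. coli ΔtolC::kan strain BW25113 | timing = 20 h compound exposure of bacteria at 37 °C | buffer or medium = LB medium plus 50 µg/mL kanamycin | compound dosing = 10 µM final, single dose | evaluation = % inhibition of E. coli growth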
PostGolgi yeast = growth inhibition of a yeast mutant, post-Golgi transport screen | post-Golgi transport phenotypic cell assay | inhibition, % at 10 µM | 0.9% of 98,000 active | AID 739;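 also: yeast cells grown in 1536-well plates; yeast grown about 18 h at 30C before absorbance read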
DAT uptake mod = modulates human dopamine transporter uptake under cocaine | Q01959 | LLC-PK1 hDAT cells, [14C]-dopamine uptake with cocaine IC80; actives deviate in either direction | B-score at 10 µM | 1.3% of 110,000 active | AID 449768;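 active = Z score or B-score, a plate-position-corrected score, falls beyond the plate's 99.7% confidence bounds, in either direction; inactive = both scores lie inside the 99.7% bounds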;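 also: scored against the spread of the other compound wells on the same plate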
Target sequence (Q01959 whole entry, looked up): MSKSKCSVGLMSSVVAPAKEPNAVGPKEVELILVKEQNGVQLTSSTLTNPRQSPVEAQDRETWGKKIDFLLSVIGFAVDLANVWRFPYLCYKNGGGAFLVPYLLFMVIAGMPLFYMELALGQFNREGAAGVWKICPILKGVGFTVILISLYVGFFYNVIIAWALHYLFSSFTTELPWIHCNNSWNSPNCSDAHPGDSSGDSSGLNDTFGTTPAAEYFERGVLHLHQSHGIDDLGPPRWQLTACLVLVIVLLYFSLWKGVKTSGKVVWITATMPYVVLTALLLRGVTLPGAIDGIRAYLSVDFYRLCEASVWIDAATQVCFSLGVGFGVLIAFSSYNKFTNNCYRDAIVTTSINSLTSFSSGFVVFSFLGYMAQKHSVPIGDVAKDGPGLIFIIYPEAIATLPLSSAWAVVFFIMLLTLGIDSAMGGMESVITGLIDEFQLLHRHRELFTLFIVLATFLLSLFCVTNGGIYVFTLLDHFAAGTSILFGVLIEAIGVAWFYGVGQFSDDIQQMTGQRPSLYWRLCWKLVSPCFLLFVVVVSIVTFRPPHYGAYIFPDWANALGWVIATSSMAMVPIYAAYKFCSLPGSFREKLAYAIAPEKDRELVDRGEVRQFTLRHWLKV
D1 allo mod = allosteric modulators of human D1 dopamine receptor; HEK293 D1, CRE-luciferase, dopamine EC30 potentiation; actives deviate in either direction; 5.9% of 58,000 active; B-score at 10 µM; P21728;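 active = luminescence count or its row- and column-corrected plate score outside the 99.7% band of the plate's sample wells, on either side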
Ecoli WT expand = E. coli BW25113 growth inhibition, expanded screen; OD600 absorbance; growth inhibition, % at 100 µM; 0.15% of 98,000 active; AID 710;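 active = growth inhibition above about 50% at one test dose, limit read from the data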;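 also: growth measured after 20 h incubation at 37 °C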
The depositor's hits bear a star. Only some compounds are listed: those with a hit (about 9.3% of all), similar ones and a draw of the others. Rule as the data show it, unless noted: active = inhibition above about 30%; inactive = the rest.

Screening CCCCCCOC(=O)Sc1nc2ccccc2o1 returned PostGolgi ctrl 9, tolC growth inh 9, PostGolgi yeast 34*, DAT uptake mod -0.12, D1 allo mod -0.92 and Ecoli WT expand 2.
Screening O=C(CCc1nc(-c2ccccc2F)no1)NC1CCN(Cc2ccccc2)CC1 returned PostGolgi ctrl -4, tolC growth inh 0, PostGolgi yeast 2, DAT uptake mod -0.45, D1 allo mod -1.3 and Ecoli WT expand 12.
Screening CCOc1ccc(OCc2ccc(C(=O)O)o2)cc1 returned PostGolgi ctrl -3, tolC growth inh -12, PostGolgi yeast 1, DAT uptake mod -0.76, D1 allo mod -5.1* and Ecoli WT expand -3.
`CCC1=C(OC(=O)N(CC)CC)N2C(=O)OC(=NCc3ccccc3)[C@]2(C)[C@H]2C1=CC[C@H]1C(=O)N(CC(=O)OC)C(=O)[C@H]12` gave DAT uptake mod 2.8.
For C=CCn1cc(C(=O)NCCCOC)c(=O)c2cc(S(=O)(=O)N3CCC(C)CC3)ccc21 the results were tolC growth inh 4 and D1 allo mod 4.1*.
`COc1cc(C(=O)Nc2cccc(-c3nncn3C)c2)cc(OC)c1OC` gave PostGolgi ctrl -1, tolC growth inh -3, PostGolgi yeast 4, DAT uptake mod 1.4, D1 allo mod -0.43 and Ecoli WT expand 3.
`COCCOc1cc(Nc2nnc(C(F)(F)F)s2)c(Cl)cc1Cl` gave PostGolgi ctrl 32*, PostGolgi yeast 21, DAT uptake mod 0.12 and Ecoli WT expand -6.
`O=C(Nc1ccccc1C(=O)NC(Cc1ccccc1)C(=O)NC1CCCCCC1)c1ccccc1` (configuration not stated) gave PostGolgi ctrl 12, PostGolgi yeast 2, DAT uptake mod -0.13 and Ecoli WT expand -11.
O=C(CCN1c2ccccc2Sc2ccccc21)OCC(=O)N1CCN(C(=O)c2ccco2)CC1 was read as PostGolgi ctrl 13, tolC growth inh 20, PostGolgi yeast -6, DAT uptake mod -1.1, D1 allo mod 0.12 and Ecoli WT expand -25.
Screening O=C(Nc1cccc(F)c1)N1CCN(C/C=C/c2ccccc2)CC1 returned PostGolgi ctrl -2, PostGolgi yeast -6, DAT uptake mod 2.2* and Ecoli WT expand 11.
`CC1(C)Cc2c(C#N)c(N3CCN(C(=O)c4ccccc4)CC3)nc(-c3ccco3)c2CS1` gave PostGolgi ctrl 35*, tolC growth inh -2, PostGolgi yeast 14, DAT uptake mod 0.027 and Ecoli WT expand -9.
`COc1ccc(-c2c3c(=O)n(C)c(=O)n(C)c3cn2Cc2cccnc2)cc1` gave PostGolgi ctrl 25, tolC growth inh 0, PostGolgi yeast 6, DAT uptake mod -8.7*, D1 allo mod -0.25 and Ecoli WT expand 3.
For N#Cc1ccc(N2CCN(C(=O)c3cccc(F)c3)CC2)c(F)c1 the results were PostGolgi ctrl -4, tolC growth inh 10, PostGolgi yeast 4, DAT uptake mod 0.64, D1 allo mod 0.0031 and Ecoli WT expand 8.
For COc1ccc(N(C(=O)c2ccco2)S(=O)(=O)c2cc(OC)ccc2OC)cc1 the results were PostGolgi ctrl 26, tolC growth inh 8, PostGolgi yeast -2, DAT uptake mod 1, D1 allo mod -2.2* and Ecoli WT expand 8.
Cc1ccc(NCc2nnc(SCC(=O)Nc3cccc(O)c3)n2CC2CCCO2)c(C)c1 (configuration not stated) was read as PostGolgi ctrl 5, tolC growth inh 8, PostGolgi yeast 4, D1 allo mod -0.71 and Ecoli WT expand -1.
`c1ccc(CNc2nc(N3CCOCC3)nc(N3CCOCC3)n2)cc1` gave DAT uptake mod 0.53.
CC(=O)NCCn1c(SCC(=O)NCCC2=CCCCC2)nc2ccccc2c1=O was read as PostGolgi ctrl -7, tolC growth inh -11, PostGolgi yeast 8, DAT uptake mod -0.08 and Ecoli WT expand 3.
Screening CCC(C)C(NS(=O)(=O)c1ccc(C)cc1)C(=O)Oc1ccc2c3c(c(=O)oc2c1)CCC3 (configuration not stated) returned PostGolgi ctrl 33*, PostGolgi yeast 5, DAT uptake mod 1.4 and Ecoli WT expand -5.
CC1CC2=C(NC(=S)NC2c2ccc(F)cc2)/C(=C/c2ccc(F)cc2)C1 (configuration not stated) was read as PostGolgi ctrl 39*, PostGolgi yeast -2, DAT uptake mod 0.48 and Ecoli WT expand -8.
CC(C)c1nc(N2CCN(C(=O)c3ccccc3)CC2)c(C#N)c2c1COC(C)(C)C2 was read as PostGolgi ctrl 18, tolC growth inh 34, PostGolgi yeast 20, DAT uptake mod 0.81, D1 allo mod 2.4 and Ecoli WT expand -7.
`CCOC(=O)CNC(=O)CSc1ncnc2c1cnn2-c1ccc(Cl)cc1` gave PostGolgi ctrl 10, tolC growth inh 6, PostGolgi yeast 6, DAT uptake mod 0.31, D1 allo mod -0.76 and Ecoli WT expand 15.
Screening COc1c(N2CCN(C(=S)NCc3ccccc3)C(C)C2)c(F)cc2c(=O)c(C(=O)O)cn(C3CC3)c12 (configuration not stated) returned PostGolgi ctrl 24, PostGolgi yeast -2, DAT uptake mod 3.3 and Ecoli WT expand 88*.
Cc1csc(NC(=O)CSc2ncnc3c2cnn3-c2ccccc2Cl)n1 was read as PostGolgi ctrl 32*, tolC growth inh 61*, PostGolgi yeast 1, DAT uptake mod 0.24, D1 allo mod -2.1 and Ecoli WT expand 2.
`CCOC(=O)Cc1csc(NC(=O)CSc2ncnc3c2cnn3-c2ccc(OC)cc2)n1` gave PostGolgi ctrl 1, tolC growth inh 19, PostGolgi yeast 8, DAT uptake mod 0.0045, D1 allo mod -4.2* and Ecoli WT expand -4.
For CC(C)(C)C(=O)Nc1nc(C2CCCN2S(=O)(=O)c2ccc(Cl)cc2)cs1 (configuration not stated) the results were PostGolgi ctrl 4, PostGolgi yeast -5, DAT uptake mod -0.66 and Ecoli WT expand 6.
For CCOC(=O)c1ccc(NC(=O)CSc2nc(SC)ns2)cc1 the results were PostGolgi ctrl 5, tolC growth inh 100*, PostGolgi yeast 0, DAT uptake mod -0.27, D1 allo mod 0.0018 and Ecoli WT expand 22.
For COc1ccccc1-n1cnc2cc(NCc3cccs3)ccc21 the results were PostGolgi ctrl 5, PostGolgi yeast 10, DAT uptake mod -2.5* and Ecoli WT expand -1.
`CC(C)(C)c1ccc(C(=O)OCCNC(=O)c2c(Cl)nc3ccccn23)cc1` gave PostGolgi ctrl 37*, PostGolgi yeast -2, DAT uptake mod 0.18 and Ecoli WT expand -8.
For O=C(CSc1nnc2scc(-c3ccc(Cl)cc3)n12)NCc1ccco1 the results were PostGolgi ctrl 8, tolC growth inh -12, PostGolgi yeast 1, DAT uptake mod -0.19, D1 allo mod 0.38 and Ecoli WT expand -14.
Screening COc1ccccc1-c1c(C)nn2c(N3CCCCCC3)cc(C)nc12 returned PostGolgi ctrl 31*, tolC growth inh 60, PostGolgi yeast -7, DAT uptake mod -0.068, D1 allo mod -1.8 and Ecoli WT expand -1.
Screening O=C(NCc1ccc(Cl)cc1)c1cnn2ccccc12 returned PostGolgi ctrl 6, PostGolgi yeast 1, DAT uptake mod -0.7 and Ecoli WT expand 0.
